Experimental findings from article PMC6217956 (The FEBS journal, 2016) are described below.

What all share (type): binding
The target in one experiment is T1, wild type PTN (Homo sapiens, UniProt P21246).
T1 sequence (P21246 33-168): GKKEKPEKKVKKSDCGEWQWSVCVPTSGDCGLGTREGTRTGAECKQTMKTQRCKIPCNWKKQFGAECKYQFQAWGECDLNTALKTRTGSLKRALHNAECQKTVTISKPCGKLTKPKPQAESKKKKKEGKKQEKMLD
In words: Immobilized CSA and CSE ELISA of wild type PTN. The following applies: immobilized native CS, biotinylated wild type PTN, Langmuir isotherm 1:1. Put shortly: (§1)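 Human PTN (wild type or residues 1–114) was expressed in E. coli Origami B (DE3), purified on a heparin column, and biotinylated by EDC coupling to amine-PEG-biotin (MES pH 5.5). CSA or CSE was EDC/NHS-crosslinked overnight to poly-L-lysine-coated amine plates, then blocked with 5% BSA for 1.5 h. PTN at 2.5–0.015 μg/ml, 1 h; streptavidin-HRP 1 h; TMB; HCl stop; A450. Kd by 1:1 Langmuir fit; ≥3 runs, triplicate points.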
A general note: ELISA stands for enzyme-linked immunosorbent assay.

Experiment [1] addresses T2, C-terminal truncated PTN (residues 1 to 114) (Homo sapiens, UniProt P21246).
T2 sequence (P21246 33-146): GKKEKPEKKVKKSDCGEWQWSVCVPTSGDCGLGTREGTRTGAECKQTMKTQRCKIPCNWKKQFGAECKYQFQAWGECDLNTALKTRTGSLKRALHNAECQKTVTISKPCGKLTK
In words: Immobilized CSA and CSE ELISA of C-terminal truncated PTN. The following applies: immobilized native CS, biotinylated truncated PTN (residues 1 to 114). The gist of the method: as §1

A further experiment concerns the target T3, PTN (Homo sapiens, UniProt P21246).
T3 sequence (P21246 33-168): T1 sequence (P21246 33-168)
In words: PRE control experiment with 4-hydroxy-TEMPO. The following applies: under the condition of the PRE experiments.

One may read the Kd as the equilibrium constant for the complex coming apart. Higher therefore signals a looser complex. As for Chondroitin Sulfate E [CSE], the Kd entry (at wild type PTN; in experiment [1]) was “four to five” each time.

In the case of Chondroitin Sulfate A [CSA], the Kd at wild type PTN was about 17 nM; in experiment [1], “failed to bind”.

For the compound `CC1(C)CC(O)CC(C)(C)N1[O]` [4-hydroxy-TEMPO], at PTN, the “non-specific interactions between the TEMPO moiety and PTN” value is “no non-specific interactions”.
